In one assay the target is D(2) dopamine receptor (Rattus norvegicus, UniProt P61169). Kind of assay: Binding affinity against Dopamine receptor D2 from rat brain corpus striatum membrane.
A further assay concerns the target D(1A) dopamine receptor (Rattus norvegicus, UniProt P18901). In words: Binding affinity against Dopamine receptor D1 from rat brain corpus striatum membrane. The method in brief: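 Four to six concentrations of each test agent. IC50 ± SEM obtained by computer-assisted curve fitting; Ki derived from IC50 using the Kd and ligand concentration.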

From ChEMBL document CHEMBL1125019 (J Med Chem, 1990) come the findings set out here.

Some results are limits rather than exact numbers.

By IC50 is commonly meant the concentration needed to halve the response being measured. Lower therefore signals greater potency.

Sequence of D(1A) dopamine receptor (P18901 whole entry): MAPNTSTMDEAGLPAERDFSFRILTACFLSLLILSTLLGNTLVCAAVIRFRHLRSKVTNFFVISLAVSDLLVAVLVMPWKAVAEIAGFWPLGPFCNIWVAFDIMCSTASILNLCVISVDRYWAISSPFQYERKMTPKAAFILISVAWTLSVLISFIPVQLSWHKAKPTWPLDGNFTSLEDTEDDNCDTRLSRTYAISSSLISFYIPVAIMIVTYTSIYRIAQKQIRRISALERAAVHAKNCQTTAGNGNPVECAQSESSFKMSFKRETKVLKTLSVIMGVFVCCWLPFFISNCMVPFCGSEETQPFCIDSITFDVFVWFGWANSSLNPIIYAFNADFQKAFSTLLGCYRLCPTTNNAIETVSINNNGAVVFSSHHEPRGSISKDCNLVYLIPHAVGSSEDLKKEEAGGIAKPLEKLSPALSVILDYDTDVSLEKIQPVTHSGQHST
Sequence of D(2) dopamine receptor (P61169 whole entry): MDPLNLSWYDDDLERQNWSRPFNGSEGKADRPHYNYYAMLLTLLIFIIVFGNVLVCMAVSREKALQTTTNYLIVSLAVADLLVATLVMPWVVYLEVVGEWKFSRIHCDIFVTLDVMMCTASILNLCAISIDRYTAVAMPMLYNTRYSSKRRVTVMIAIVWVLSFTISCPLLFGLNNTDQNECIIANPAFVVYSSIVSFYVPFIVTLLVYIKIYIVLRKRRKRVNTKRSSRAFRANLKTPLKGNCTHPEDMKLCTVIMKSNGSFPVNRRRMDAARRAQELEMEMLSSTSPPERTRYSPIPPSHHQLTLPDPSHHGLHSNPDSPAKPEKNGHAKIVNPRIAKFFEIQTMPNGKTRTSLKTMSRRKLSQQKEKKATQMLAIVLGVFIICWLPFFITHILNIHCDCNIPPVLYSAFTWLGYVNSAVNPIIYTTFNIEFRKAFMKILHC

On to `CCCN1CCc2cc(F)cc3c2[C@H]1Cc1ccc(O)c(O)c1-3`, for which the 50% inhibitory concentration (IC50) on D(2) dopamine receptor was 0.071 nM; at D(1A) dopamine receptor it was 1300 nM.

In the case of `CCCN1CCc2cc(F)cc3c2[C@H]1Cc1ccc2c(c1-3)OCO2`, the half-maximal inhibitory concentration (IC50) on D(2) dopamine receptor came out at 97.6 nM; on D(1A) dopamine receptor it was 3100 nM.

Turning to `CCCN1CCc2cc(N)cc3c2[C@H]1Cc1ccc(O)c(O)c1-3`, the results for the concentration for half-maximal inhibition (IC50) on D(2) dopamine receptor and at D(1A) dopamine receptor were 5.5 nM and over 10000 nM, respectively.

As to `CCCN1CCc2cc(N)cc3c2[C@H]1Cc1ccc2c(c1-3)OCO2`, the results for the IC50 at D(2) dopamine receptor and at D(1A) dopamine receptor were 704 nM and over 10000 nM, respectively.

Turning to `CCCN1CCc2cc(O)cc3c2[C@H]1Cc1ccc(O)c(O)c1-3`, the half-maximal inhibitory concentration (IC50) on D(2) dopamine receptor turned out to be 0.32 nM; on D(1A) dopamine receptor, 1720 nM.

With `CCCN1CCc2cc(Br)cc3c2[C@H]1Cc1ccc(O)c(O)c1-3`, the IC50 was 0.89 nM at D(2) dopamine receptor and 970 nM on D(1A) dopamine receptor.

As for `CCCN1CCc2cc(OC)cc3c2[C@H]1Cc1ccc(O)c(O)c1-3`, the IC50 at D(2) dopamine receptor came out at 1.02 nM; at D(1A) dopamine receptor, 3340 nM.
